Screening data (PubChem)
thrombin 1536: inhibitors of human thrombin; alpha-thrombin, Boc-VPR-AMC fluorogenic substrate cleavage; 220,000 compounds, 0.26% hits; inhibition, % at 5 µM; P00734;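 active means inhibition at or above 40%; inactive means inhibition below 40%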;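 further: 0% = enzyme with no compound and 100% = wells without enzyme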
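System: human alpha-thrombin protein; Compound dosing: one concentration per compound, 5 µM, with 0.2% DMSO; Timing: reaction at room temperature; Technique: AMC fluorescence, 355/460 nm; Controls: enzyme without compound as high, wells lacking enzyme as low.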
m-calpain inh: inhibitors of pig calpain II; inhibition, % at 16 µM; 220,000 compounds, 0.37% hits; purified calpain II, fluorogenic peptide substrate, 30 min;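 active means inhibition above about 50%, limit read from the data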
hK5 inh: kallikrein 5 (human) inhibition | Q9Y337 | recombinant hK5, fluorogenic AMC substrate cleavage | inhibition, % at 5 µM | 210,000 compounds, 0.59% hits | AID 873;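 active means inhibition of 40% or more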;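 further: 0% = enzyme controls without compound and 100% = no-enzyme blanks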
FXIa inh 1536: factor XIa (human) inhibition. P03951. purified FXIa, Boc-Glu-Ala-Arg-AMC fluorogenic substrate. 220,000 compounds, 0.14% hits. inhibition, % at 5 µM;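 active means inhibition of at least 40%; inactive means inhibition below 40%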;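 further: fluorescence of freed AMC excited at 355 nm; 0% = enzyme without compound and 100% = no enzyme blank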
FXIIa inh: factor XIIa (human) inhibition; purified FXIIa, Boc-QGR-AMC fluorogenic substrate, 2 h; inhibition, % at 5 µM; 220,000 compounds, 0.3% hits; in the data active means inhibition above about 40%;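 further: 0% = enzyme with no compound and 100% = blank without enzyme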
Target sequence (P00748 20-372 limits assumed): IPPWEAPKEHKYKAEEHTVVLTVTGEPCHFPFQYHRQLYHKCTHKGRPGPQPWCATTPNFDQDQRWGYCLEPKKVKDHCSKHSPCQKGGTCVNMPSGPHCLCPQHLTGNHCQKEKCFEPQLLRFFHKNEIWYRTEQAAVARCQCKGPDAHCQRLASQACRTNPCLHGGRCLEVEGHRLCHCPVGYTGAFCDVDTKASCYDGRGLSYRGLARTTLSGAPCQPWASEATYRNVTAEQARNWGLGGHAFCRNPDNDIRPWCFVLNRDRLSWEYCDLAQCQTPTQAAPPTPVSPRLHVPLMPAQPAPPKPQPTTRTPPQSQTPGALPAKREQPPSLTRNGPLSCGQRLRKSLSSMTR
Target sequence (P00748 373-615 limits assumed): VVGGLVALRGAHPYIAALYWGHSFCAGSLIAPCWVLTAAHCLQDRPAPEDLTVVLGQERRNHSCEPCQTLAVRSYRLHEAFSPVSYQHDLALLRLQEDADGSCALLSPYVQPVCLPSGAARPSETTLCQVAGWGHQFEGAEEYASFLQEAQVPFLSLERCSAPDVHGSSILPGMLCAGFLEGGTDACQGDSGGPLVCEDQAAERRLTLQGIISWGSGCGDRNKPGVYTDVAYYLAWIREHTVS
Active calls of the source: *. Sampled rows, rich in hits. Any-hit rate of the full collection: about 1.4%.

What do the screens show for `CC(=O)N1C(=O)/C(=C2\SC(=S)N(c3c(C)n(C)n(-c4ccccc4)c3=O)C2=O)c2ccccc21`?
thrombin 1536: 50*; m-calpain inh: -1; hK5 inh: 10; FXIa inh 1536: -6; FXIIa inh: 6

What do the screens show for `O=C(N/N=C/c1ccc(OCc2cnc(Cl)s2)cc1)c1ccncc1`?
thrombin 1536: 50*; m-calpain inh: 25; hK5 inh: 26; FXIa inh 1536: 28; FXIIa inh: 66*

How did O=C(CSCc1ccccc1)Nc1ccc2c(c1)OCO2 do in these assays?
thrombin 1536: -2; m-calpain inh: 10; hK5 inh: -16; FXIa inh 1536: -7; FXIIa inh: -3

What do the screens show for `COc1ccccc1CC1S/C(=N/N=C/c2ccco2)NC1=O` (configuration not stated)?
thrombin 1536: -11; m-calpain inh: -5; hK5 inh: -9; FXIa inh 1536: -5; FXIIa inh: -11

Results for COc1cccc(NC(=O)CN2CCN(S(=O)(=O)c3ccc(C(C)C)cc3)CC2)c1 ?
thrombin 1536: 0; m-calpain inh: 8; hK5 inh: -9; FXIa inh 1536: 7; FXIIa inh: 14

What do the screens show for `Cc1ccc(NC(=O)C(C)N2CCCC2)cc1Cl` (configuration not stated)?
thrombin 1536: 1; m-calpain inh: -20; hK5 inh: -8; FXIa inh 1536: -3; FXIIa inh: 1

How did CCCOC(=O)c1ccc(Oc2cn[nH]c2-c2ccc(OCC(=O)NN)cc2O)cc1 do in these assays?
thrombin 1536: 13; m-calpain inh: 26; hK5 inh: 41*; FXIa inh 1536: 43*; FXIIa inh: 30

How did COCc1cc(C)nc(N/N=C/c2ccc(-c3cc(C(=O)O)ccc3Cl)o2)c1C#N do in these assays?
thrombin 1536: -1; m-calpain inh: -17; hK5 inh: 0; FXIa inh 1536: 2; FXIIa inh: 8

Results for O=C(NNC(=O)[C@H]1CC=CC[C@H]1C(=O)O)c1ccc(Cl)cc1Cl ?
thrombin 1536: -2; m-calpain inh: -19; hK5 inh: 12; FXIa inh 1536: 3; FXIIa inh: 5

How did O=C(O)c1cccc(-n2c(-c3cnccn3)n[nH]c2=S)c1 do in these assays?
thrombin 1536: -4; m-calpain inh: -18; hK5 inh: 0; FXIa inh 1536: -3; FXIIa inh: 4

How did Cc1cc(Cl)ccc1OCC(=O)N(Cc1ccco1)C1CCS(=O)(=O)C1 (configuration not stated) do in these assays?
thrombin 1536: 0; m-calpain inh: 14; hK5 inh: 1; FXIa inh 1536: -2; FXIIa inh: 9

Results for Cc1ccc(CNC(=O)c2ccc(Cn3nc(C)c(Cl)c3C)o2)cc1 ?
thrombin 1536: -8; m-calpain inh: -29; hK5 inh: -7; FXIa inh 1536: -6; FXIIa inh: 3

How did O=C(CSc1nnnn1-c1ccccc1)CSc1nnnn1-c1ccccc1 do in these assays?
thrombin 1536: 0; m-calpain inh: 76*; hK5 inh: -6; FXIa inh 1536: -1; FXIIa inh: 5

How did C/C(N)=C(/C#N)C(=O)CSc1nnc(COc2ccccc2Cl)o1 do in these assays?
thrombin 1536: -16; m-calpain inh: 103*; hK5 inh: -23; FXIa inh 1536: -11; FXIIa inh: 10

How did O=C(Nc1ccccc1OC(F)F)C1CCCN1C(=O)c1cccs1 (configuration not stated) do in these assays?
thrombin 1536: -9; m-calpain inh: 16; hK5 inh: -14; FXIa inh 1536: 3; FXIIa inh: 6

Results for O=C(O)/C=C/C(=O)N1CCN(C(c2ccccc2)c2ccccc2)CC1 ?
thrombin 1536: 6; m-calpain inh: -16; hK5 inh: -11; FXIa inh 1536: 4; FXIIa inh: 3

What do the screens show for `C=CCc1cccc(/C=N/NC(=O)CNc2cccc3ccccc23)c1O`?
thrombin 1536: -8; m-calpain inh: 8; hK5 inh: -17; FXIa inh 1536: -7; FXIIa inh: -2

Results for O=C(O)/C=C/C(=O)Nc1cccnc1 ?
thrombin 1536: 31; m-calpain inh: 15; hK5 inh: 72*; FXIa inh 1536: 16; FXIIa inh: 11

How did CCn1c(COc2ccc(Cl)cc2)nnc1SC1CCc2ccccc2C1=O (configuration not stated) do in these assays?
thrombin 1536: -18; m-calpain inh: 52*; hK5 inh: -6; FXIa inh 1536: -2; FXIIa inh: 2

How did O=C(NNC(=O)c1ccc2nonc2c1)Nc1ccc(Cl)cc1 do in these assays?
thrombin 1536: -2; m-calpain inh: 22; hK5 inh: 1; FXIa inh 1536: 21; FXIIa inh: 0

How did Oc1ccc(Oc2ccc3c(C(F)(F)F)cc(C(F)(F)F)nc3n2)cc1 do in these assays?
thrombin 1536: 4; m-calpain inh: 3; hK5 inh: 132*; FXIa inh 1536: -5; FXIIa inh: 0

What do the screens show for `Cn1c(=O)n(C)c2cc([N+](=O)[O-])c(N3CCN(CCO)CC3)cc21`?
thrombin 1536: 1; m-calpain inh: 66*; hK5 inh: 2; FXIa inh 1536: 0; FXIIa inh: 9

Results for CCO[C@@H]1OC(C(=O)NCc2ccccc2)=C[C@H](c2csc3ccccc23)[C@H]1CCCO ?
thrombin 1536: -5; m-calpain inh: 11; hK5 inh: -3; FXIa inh 1536: -3; FXIIa inh: 4

Results for O=C1CN(C(=O)COC(=O)c2oc3ccccc3c2COc2ccccc2)c2ccccc2N1 ?
thrombin 1536: 3; m-calpain inh: -47; hK5 inh: -17; FXIa inh 1536: 20; FXIIa inh: 47*

Results for O=C(NC(=S)NCCc1ccccn1)c1ccco1 ?
thrombin 1536: -6; m-calpain inh: -8; hK5 inh: -5; FXIa inh 1536: -7

What do the screens show for `CCN(CC)S(=O)(=O)c1ccc(OC)c(NC(=O)C(Cc2ccccc2)N2C(=O)c3ccccc3C2=O)c1` (configuration not stated)?
thrombin 1536: -3; m-calpain inh: -26; hK5 inh: -6; FXIa inh 1536: 7; FXIIa inh: 7

What do the screens show for `COc1ccc(CN2C(=O)c3ccccc3C2C(=O)NC2CCCCCC2)c(OC)c1` (configuration not stated)?
thrombin 1536: 47*; m-calpain inh: 13; hK5 inh: 22; FXIa inh 1536: 31; FXIIa inh: 33

What do the screens show for `NNc1nc2ccc(Cl)cc2s1`?
thrombin 1536: -7; m-calpain inh: -20; hK5 inh: -10; FXIa inh 1536: -1; FXIIa inh: 2

Results for CSc1nc(-c2ccc(Cl)cc2)nn1C(=O)c1ccccc1 ?
thrombin 1536: 29; m-calpain inh: 18; hK5 inh: 63*; FXIa inh 1536: 23; FXIIa inh: 17

How did O=C(c1cccs1)n1nc(-c2ccc(Cl)cc2)nc1NCc1ccco1 do in these assays?
thrombin 1536: 7; m-calpain inh: -6; hK5 inh: -2; FXIa inh 1536: 3; FXIIa inh: 17

Results for CC1(C)CC(=O)C(C=Nc2ccccc2C(=O)O)=C(O)C1 ?
thrombin 1536: 0; m-calpain inh: -52; hK5 inh: 12; FXIa inh 1536: 1; FXIIa inh: 13
